Bioassay records deposited in PubChem by several laboratories.
PvdQ acylase: P. aeruginosa PvdQ acylase inhibition; purified PvdQ acylase, fluorescence plate reader; inhibition, % at 10 µM; actives 0.063% (n = 340,000); in the data active means inhibition above about 30%, passing the limit was not always enough
PHOSPHO1 block: blocks human PHOSPHO1 phosphatase activity. recombinant PHOSPHO1, absorbance phosphatase assay. actives 1.1% (n = 290,000). inhibition, % at 13.3 µM; in the data active means inhibition above about 60%
Target sequence (Q8TCT1 whole entry, looked up): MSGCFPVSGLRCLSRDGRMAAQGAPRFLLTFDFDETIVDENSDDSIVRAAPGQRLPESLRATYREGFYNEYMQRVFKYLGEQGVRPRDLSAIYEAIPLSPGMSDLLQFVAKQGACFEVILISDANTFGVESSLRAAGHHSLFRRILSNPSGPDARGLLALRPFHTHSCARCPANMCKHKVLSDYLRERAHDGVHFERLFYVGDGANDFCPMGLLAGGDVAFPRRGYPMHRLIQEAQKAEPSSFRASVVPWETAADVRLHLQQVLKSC
Yeast superoxide: lowers age-related superoxide in aged yeast cells | S. cerevisiae aged cells, superoxide DHE fluorescence; stronger effect = lower value | superoxide response (% of plate mean), % at 10 µM | actives 0.18% (n = 330,000);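 active means superoxide response under a set limit, about three screen SD below normal, cut at about 65% in these data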;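 further: yeast aged for seven days with compound at 30 °C before DHE staining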
IMP-1 inh: inhibitors of Pseudomonas aeruginosa IMP-1 metallo-beta-lactamase; actives 0.45% (n = 290,000); inhibition, % at 5.6 µM; purified IMP-1, nitrocefin hydrolysis, epi-absorbance fluorescence; AID 1556;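 active means inhibition above the mean plus 3 SD of all compounds in the same screening run, cut at about 4.5% in these data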
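System: purified IMP-1 / Input: IMP-1 dispensed at 0.2 nM / Medium: 50 mM HEPES pH 7.1, 50 µM ZnSO4, 0.05% Brij 35 / Timing: 15 min enzyme–compound preincubation, then 25 min nitrocefin reaction, 25 °C / Technique: plate fluorescence quenching by hydrolysis product, ex 480/em 530 nm / Repeats: singlicate testing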
VIM-2 inh: blocks Pseudomonas aeruginosa VIM-2 metallo-beta-lactamase. purified VIM-2, nitrocefin hydrolysis, epi-absorbance fluorescence. inhibition, % at 5.6 µM. actives 0.89% (n = 290,000). AID 1527;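 active means inhibition above the mean of all tested compounds plus 3 SD, cutoff set per screening run, cut at about 7.5% in these data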;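 further: red hydrolysis product quenches plate fluorescence so inhibitors raise well fluorescence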
Hits are given with their value. Compounds with a hit are over-represented: about 2.2% of the library has one in this group of screens.

For Cc1noc(C)c1CN1C(=O)c2ccccc2C1=O the results were PvdQ acylase inactive, PHOSPHO1 block inactive, Yeast superoxide inactive, IMP-1 inh 4.8 and VIM-2 inh inactive.
For COc1ccc(/C=C2/SC(=S)N(CCC(=O)N3CCN(C)CC3)C2=O)cc1 the results were PvdQ acylase inactive, PHOSPHO1 block inactive, Yeast superoxide inactive, IMP-1 inh inactive and VIM-2 inh inactive.
Screening COc1ccc(-c2nnc(NC(=O)C3=COCCO3)o2)cc1 returned PvdQ acylase inactive, PHOSPHO1 block inactive, Yeast superoxide inactive, IMP-1 inh inactive and VIM-2 inh inactive.
`Cc1ccc(NCc2nc3ccccc3n2C)cc1C` gave PvdQ acylase inactive, PHOSPHO1 block 60, Yeast superoxide inactive, IMP-1 inh inactive and VIM-2 inh inactive.
Cc1nc2nc(-c3cccnc3)nn2c(C)c1Cl was read as PvdQ acylase inactive, PHOSPHO1 block inactive, Yeast superoxide inactive, IMP-1 inh inactive and VIM-2 inh 10.6.
Screening CCOC(=O)c1ccc(-n2c(N)c(C(=O)NCC3CCCO3)sc2=S)cc1 (stereo not drawn) returned PvdQ acylase inactive, PHOSPHO1 block 76, Yeast superoxide inactive, IMP-1 inh inactive and VIM-2 inh inactive.
For CN(Cc1nccn1C)C(=O)c1cc(COc2ccc3ncccc3c2)on1 the results were PvdQ acylase inactive, PHOSPHO1 block inactive, Yeast superoxide inactive, IMP-1 inh inactive and VIM-2 inh 10.0.
Screening COc1ccc2c(c1)oc(=O)c1cc(OC)ccc12 returned PvdQ acylase inactive, PHOSPHO1 block inactive, Yeast superoxide inactive, IMP-1 inh inactive and VIM-2 inh inactive.
`Cc1ccc(NC(=O)c2ccccc2NS(=O)(=O)c2ccc(Cl)s2)cc1S(=O)(=O)N1CCOCC1` gave PvdQ acylase inactive, PHOSPHO1 block inactive, Yeast superoxide inactive, IMP-1 inh inactive and VIM-2 inh inactive.
For N#Cc1c(/N=C/c2ccco2)sc2c1CCC2 the results were PvdQ acylase inactive, PHOSPHO1 block inactive, Yeast superoxide inactive, IMP-1 inh inactive and VIM-2 inh inactive.
COc1ccc(NS(=O)(=O)NC(=O)c2c[nH]c3ccccc23)cc1 was read as PvdQ acylase inactive, PHOSPHO1 block inactive, Yeast superoxide inactive, IMP-1 inh inactive and VIM-2 inh inactive.
Screening Cc1cccc(C(=O)NNC(=O)c2ccc3ccccc3c2)c1 returned PvdQ acylase inactive.
`O=C(O)CCc1cc(I)c(Oc2ccc(O)c(I)c2)c(I)c1` gave PHOSPHO1 block inactive.
Screening CC1CCC(NC(=O)Cn2c(=O)oc3cc(S(=O)(=O)N4CCCC4)ccc32)CC1 (stereo not drawn) returned PvdQ acylase inactive, PHOSPHO1 block inactive, Yeast superoxide inactive, IMP-1 inh 4.9 and VIM-2 inh inactive.
`CN(c1ccccc1)S(=O)(=O)c1cccc(NC(=O)c2ccc(Cl)c([N+](=O)[O-])c2)c1` gave PvdQ acylase inactive and Yeast superoxide inactive.
O=C(COc1cc2oc(=O)c3c(c2cc1Cl)CCC3)Nc1cccnc1 was read as PvdQ acylase inactive, PHOSPHO1 block inactive, Yeast superoxide inactive, IMP-1 inh inactive and VIM-2 inh inactive.
CC1CCCN(c2nc3ccccc3nc2C(C#N)S(=O)(=O)c2ccccc2)C1 (stereo not drawn) was read as PvdQ acylase inactive, PHOSPHO1 block inactive, Yeast superoxide inactive, IMP-1 inh inactive and VIM-2 inh inactive.
`COc1cccc(OC)c1C(=O)Nc1cccc(-n2cnnn2)c1` gave PvdQ acylase inactive, PHOSPHO1 block 72, Yeast superoxide inactive, IMP-1 inh inactive and VIM-2 inh inactive.
Screening Cc1ccc2nc(C)cc(C(=O)OCC(=O)Nc3cccnc3Cl)c2c1 returned PvdQ acylase inactive, PHOSPHO1 block 61, Yeast superoxide inactive, IMP-1 inh inactive and VIM-2 inh inactive.
For COc1ccc(CNS(=O)(=O)c2cc3c4c(c2)C(C)C(=O)N4CCC3)cc1 (stereo not drawn) the results were PvdQ acylase inactive, PHOSPHO1 block inactive, Yeast superoxide inactive, IMP-1 inh inactive and VIM-2 inh inactive.
CCN1CCN(c2c(/C=C3\SC(=S)N(Cc4ccco4)C3=O)c(C)c(C#N)c(=O)n2C)CC1 was read as PvdQ acylase inactive, PHOSPHO1 block inactive, Yeast superoxide inactive, IMP-1 inh 6.4 and VIM-2 inh inactive.
Screening O=C1CN(C(=O)CSc2nnc(-c3ccccc3)n2Cc2ccc3c(c2)OCO3)c2ccccc2N1 returned PvdQ acylase inactive, PHOSPHO1 block 69, Yeast superoxide inactive, IMP-1 inh inactive and VIM-2 inh inactive.
`CCOC(=O)NC(Nc1sc2c(c1C(N)=O)CCCC2)(C(=O)OCC)C(F)(F)F` (stereo not drawn) gave PvdQ acylase inactive, PHOSPHO1 block 72.9, Yeast superoxide inactive, IMP-1 inh inactive and VIM-2 inh inactive.
Screening CN(C)CCSc1nc(-c2ccccc2)nc2c1CCC2 returned PvdQ acylase inactive, PHOSPHO1 block inactive, Yeast superoxide inactive, IMP-1 inh inactive and VIM-2 inh 9.8.
Screening Oc1ccc(N2CCN(c3ncnc4sc5c(c34)CCC5)CC2)cc1 returned PvdQ acylase inactive, PHOSPHO1 block 75.2, Yeast superoxide inactive, IMP-1 inh inactive and VIM-2 inh inactive.
`Cc1cc(C)c2c(=O)[nH]c(SCc3ccc([N+](=O)[O-])cc3)nc2n1` gave PvdQ acylase inactive, PHOSPHO1 block inactive, Yeast superoxide inactive, IMP-1 inh inactive and VIM-2 inh inactive.
`N=C(SC1CC(=O)N(c2ccc(F)cc2)C1=O)N1N=C(c2ccccc2)CC1c1ccccc1` (stereo not drawn) gave PvdQ acylase inactive, PHOSPHO1 block inactive, Yeast superoxide inactive, IMP-1 inh inactive and VIM-2 inh inactive.
For CC(CCc1ccccc1)NC(=O)/C=C/c1ccccc1 (stereo not drawn) the results were PvdQ acylase inactive, PHOSPHO1 block 64, Yeast superoxide inactive, IMP-1 inh inactive and VIM-2 inh inactive.
`Cc1scc(-c2n[nH]c(=S)n2Cc2ccccc2)c1C` gave PvdQ acylase inactive, PHOSPHO1 block inactive, Yeast superoxide inactive, IMP-1 inh inactive and VIM-2 inh inactive.
For Cc1cc(/C=c2/sc3nc4ccccc4n3c2=O)c(C)n1-c1ccccn1 the results were PvdQ acylase inactive, PHOSPHO1 block 75.2, Yeast superoxide inactive, IMP-1 inh inactive and VIM-2 inh inactive.
`CCC(C)(C)NC(=O)C(c1ccc(OC)cc1)N(C(=O)CCC(=O)Nc1cc(C)on1)c1cc(OC)ccc1OC` (stereo not drawn) gave PvdQ acylase inactive, PHOSPHO1 block inactive, Yeast superoxide inactive, IMP-1 inh inactive and VIM-2 inh inactive.
CCCCNS(=O)(=O)c1ccc2nc(SCC(=O)N3CC(C)OC(C)C3)[nH]c2c1 (stereo not drawn) was read as PvdQ acylase inactive, PHOSPHO1 block 75.3, Yeast superoxide inactive, IMP-1 inh inactive and VIM-2 inh inactive.
Screening CCNc1sc(C(=O)c2cccs2)c(N)c1-c1nc2ccccc2s1 returned PvdQ acylase inactive, PHOSPHO1 block inactive, Yeast superoxide inactive, IMP-1 inh inactive and VIM-2 inh inactive.
Oc1c(Br)cc(Br)cc1/C=N/c1nc2c(s1)CCCC2 was read as PvdQ acylase inactive, Yeast superoxide inactive, IMP-1 inh inactive and VIM-2 inh inactive.
N#Cc1cc(NC(=O)c2ccc(F)cc2)c(=O)n2c1[nH]c1ccccc12 was read as PHOSPHO1 block inactive, Yeast superoxide inactive, IMP-1 inh inactive and VIM-2 inh inactive.
`N=C1/C(=C/c2coc3ccccc3c2=O)C(=O)N=C2SC(c3ccco3)=NN12` gave PHOSPHO1 block inactive, Yeast superoxide inactive, IMP-1 inh 6.8 and VIM-2 inh inactive.
`c1ccc(-c2nc(N3CCCCCC3)c3ccccc3n2)nc1` gave PvdQ acylase inactive, PHOSPHO1 block inactive, Yeast superoxide inactive, IMP-1 inh 5.8 and VIM-2 inh inactive.
